Data reported in ChEMBL document CHEMBL1821676, “Click to a focused library of benzyl 6-triazolo(hydroxy)benzoic glucosides: novel construction of PTP1B inhibitors on a sugar scaffold” (Eur J Med Chem, 2011).
pIC50: −log10 of the molar value.

Target: T1, Tyrosine-protein phosphatase non-receptor type 1 (Homo sapiens, UniProt P18031)
T1 sequence (P18031 whole entry): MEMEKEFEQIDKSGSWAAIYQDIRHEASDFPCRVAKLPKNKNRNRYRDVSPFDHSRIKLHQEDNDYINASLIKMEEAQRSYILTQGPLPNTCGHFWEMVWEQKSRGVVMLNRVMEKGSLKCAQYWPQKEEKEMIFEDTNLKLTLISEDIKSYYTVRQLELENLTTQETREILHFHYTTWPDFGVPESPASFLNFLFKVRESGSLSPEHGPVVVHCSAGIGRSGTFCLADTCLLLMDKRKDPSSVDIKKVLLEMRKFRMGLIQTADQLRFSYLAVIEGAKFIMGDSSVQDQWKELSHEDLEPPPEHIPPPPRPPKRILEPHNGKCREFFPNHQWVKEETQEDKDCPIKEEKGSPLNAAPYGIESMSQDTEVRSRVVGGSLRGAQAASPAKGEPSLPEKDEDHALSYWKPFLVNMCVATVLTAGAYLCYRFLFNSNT
Assay: Inhibition of human recombinant PTP1B expressed in CHO cells assessed as p-nitorphenol production after 2 mins by microplate reader
Type: cell-based
Procedure, shortened: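 Recombinant human PTP1B catalytic domain (30 nM) with 2 mM pNPP in 50 mM MOPS, pH 6.5, at 30 °C. pNP release was read continuously at 405 nm for 2 min, and the initial rate was taken from the early linear region. Inhibitors were diluted around the estimated IC50. IC50 came from a nonlinear fit of % inhibition vs [I] using a Hill-coefficient equation.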

pIC50, < 4.00:
O=C(O)c1cc(O)cc(O)c1 [3,5-DIHYDROXYBENZOIC ACID], O=C(O)c1cc(O)ccc1O [GENTISIC ACID], O=C(O)c1cccc(O)c1 [3-HYDROXYBENZOIC ACID]
